M5 antag = antagonists of human muscarinic M5 receptor (CHRM5); P08912; CHO-hM5 cells, Fluo-8 calcium fluorescence, ACh EC80; inhibition, % at 3 µM; 360,000 tested, 0.59% active;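 active = inhibition above a per-plate cutoff, the mean of that plate's test compounds plus 3 SD, cut at about 27% in these data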;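 note: 0% = acetylcholine EC80 with DMSO and 100% = DMSO without agonist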
Target sequence (P08912 whole entry, looked up): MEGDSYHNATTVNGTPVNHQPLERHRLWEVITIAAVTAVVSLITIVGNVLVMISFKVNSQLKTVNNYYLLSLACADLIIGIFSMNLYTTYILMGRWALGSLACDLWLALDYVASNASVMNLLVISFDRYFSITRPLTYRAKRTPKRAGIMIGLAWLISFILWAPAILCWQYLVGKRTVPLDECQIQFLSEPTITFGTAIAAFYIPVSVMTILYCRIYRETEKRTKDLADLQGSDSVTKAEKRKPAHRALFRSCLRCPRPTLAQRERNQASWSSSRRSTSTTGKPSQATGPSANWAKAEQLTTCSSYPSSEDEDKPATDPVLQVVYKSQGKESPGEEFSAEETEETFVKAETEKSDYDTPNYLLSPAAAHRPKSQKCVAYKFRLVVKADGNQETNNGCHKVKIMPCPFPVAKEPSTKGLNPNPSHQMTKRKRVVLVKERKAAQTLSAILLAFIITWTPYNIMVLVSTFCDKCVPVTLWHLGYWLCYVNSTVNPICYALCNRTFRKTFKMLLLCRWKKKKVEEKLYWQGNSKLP
CHRM4 PAM = CHRM4 positive allosteric modulation; activation, % at 3 µM; 360,000 tested, 0.4% active; CHO-K1 hM4/Gqi5, Fluo-8 calcium fluorescence, ACh EC20; 0% = ACh EC20, 100% = maximal ACh;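 active = activation above its plate's cutoff, the mean activation of sample wells plus 3 SD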
M5 PAM = positive allosteric modulators of human muscarinic M5 receptor; P08912; CHO-K1 hM5, Fluo-8 calcium, ACh EC20 PAM; 0% = ACh EC20, 100% = ACh EC100; activation, % at 3 µM; 360,000 tested, 0.3% active; AID 624038;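 active = activation above the run cutoff, the mean activation of all test compounds plus 3 SD, cut at about 18% in these data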
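Measured by: Fluo-8 calcium fluorescence; material: human M5 receptor in CHO-K1 cells; schedule: Post-acetylcholine fluorescence recording 140 s; benchmarks: low control EC20 acetylcholine (0%), high control EC100 acetylcholine (100%); read-out: Max/basal fluorescence ratio as % of EC20–EC100 ACh window; compound: single dose, 3 µM nominal final test concentration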
M5 ag = agonists of human muscarinic M5 receptor (CHRM5). P08912. CHO-K1 hM5 cells, Fluo-8 calcium fluorescence; 0% DMSO wells, 100% maximal acetylcholine response. activation, % at 3 µM. 360,000 tested, 0.19% active. AID 624037;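 active = activation above the run's mean over test compounds plus 3 SD, cut at about 23% in these data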;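 note: signal is peak over basal fluorescence ratio across the kinetic read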
CHRM4 antagonist = CHRM4 antagonism in calcium assay. P08173. CHO-hM4 cells, ACh EC80, Fluo-8 calcium fluorescence. inhibition, % at 3 µM. 360,000 tested, 0.73% active. AID 624125;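 active = inhibition above its plate's cutoff, the mean inhibition of sample wells plus 3 SD, cut at about 27% in these data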;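 note: 0% = acetylcholine EC80 with DMSO and 100% = DMSO without agonist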
CHRM4 agonist = agonists of human muscarinic M4 receptor (CHRM4); P08173; CHO-K1 hM4/Gqi5, Fluo-8 calcium fluorescence; vehicle 0%, full acetylcholine response 100%; activation, % at 3 µM; 360,000 tested, 0.14% active;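 active = activation above the run mean over all test wells plus 3 SD, cut at about 32% in these data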;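 note: peak over basal fluorescence ratio per well then scaled between controls; 0% = DMSO wells and 100% = acetylcholine at EC100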
Starred values were filed as active, the others as inactive. In the library only some 1.8% were active in any assay of this set; here they are far more common.

How did COc1ccccc1S(=O)(=O)Cc1ccc(C(=O)NC2CC2)o1 do in these assays?
M5 antag: 5; CHRM4 PAM: 7; M5 PAM: 8; M5 ag: -2; CHRM4 antagonist: -8; CHRM4 agonist: 3

Results for CCc1nc2ccc(C(=O)Nc3cccc(NS(C)(=O)=O)c3)cn2c1N(C)CCCc1ccccc1 ?
M5 antag: 3; CHRM4 PAM: -13; M5 PAM: -8; M5 ag: -2; CHRM4 antagonist: 54*; CHRM4 agonist: 7

Results for NC(=O)Cn1ccc(O)c(Cc2ccc(Cl)cc2Cl)c1=O ?
M5 antag: 10; CHRM4 PAM: -6; M5 PAM: -2; M5 ag: 1; CHRM4 antagonist: 3; CHRM4 agonist: 8

How did Cc1ccc2nc(-c3ccc(NC(=O)C(C)Sc4nncs4)cc3)sc2c1 (configuration not stated) do in these assays?
M5 antag: 8; CHRM4 PAM: 5; M5 PAM: -3; M5 ag: 6; CHRM4 antagonist: 29*; CHRM4 agonist: 8

How did COc1cccc(C(O)c2ncc(-c3ccc(Cl)cc3)[nH]2)c1 (configuration not stated) do in these assays?
M5 antag: 9; CHRM4 PAM: 10; M5 PAM: -13; M5 ag: 0; CHRM4 antagonist: -21; CHRM4 agonist: 4

How did CC(C(=O)NC(=O)NC1CCCCC1)N1CCN(C(c2ccccc2)c2ccccc2)CC1 (configuration not stated) do in these assays?
M5 antag: 8; CHRM4 PAM: -27; M5 PAM: -8; M5 ag: -4; CHRM4 antagonist: 37*; CHRM4 agonist: -1

How did CCOC(=O)C1=C(COC(=O)C2(C)CC2(Cl)Cl)NC(=O)NC1c1ccccc1 (configuration not stated) do in these assays?
M5 antag: 3; CHRM4 PAM: -4; M5 PAM: 3; M5 ag: -5; CHRM4 antagonist: -7; CHRM4 agonist: 0

How did O=S(=O)(c1ccccc1)N1CCN(c2ccccc2)CC1 do in these assays?
M5 antag: -10; CHRM4 PAM: -1; M5 PAM: 2; M5 ag: 0; CHRM4 antagonist: -10; CHRM4 agonist: 1

What do the screens show for `Cc1nc2nc(SCC(=O)NCCCN3CCCCCC3)nn2c(C)c1Cc1ccccc1Cl`?
M5 antag: -1; CHRM4 PAM: -11; M5 PAM: -13; M5 ag: -10; CHRM4 antagonist: 51*; CHRM4 agonist: 2

What do the screens show for `Cc1ccc(OCC(O)CN2C(=O)NC(C)(C)C2=O)c(C)c1` (configuration not stated)?
M5 antag: 0; CHRM4 PAM: 19*; M5 PAM: 8; M5 ag: 4; CHRM4 antagonist: -7; CHRM4 agonist: 3

What do the screens show for `O=C(CN1C(=O)NC2(CCCC2)C1=O)Nc1ccc(F)cc1`?
M5 antag: 3; CHRM4 PAM: 38*; M5 PAM: -4; M5 ag: 0; CHRM4 antagonist: 42*; CHRM4 agonist: 1

How did Cc1nnsc1SCCNC(=O)Nc1ccc(Cl)cc1 do in these assays?
M5 antag: 32*; CHRM4 PAM: -3; M5 PAM: -22; M5 ag: 4; CHRM4 antagonist: 9; CHRM4 agonist: 14

What do the screens show for `Cc1nc(-c2cc(-c3ccc(Cl)cc3)no2)cs1`?
M5 antag: 2; CHRM4 PAM: 1; M5 PAM: 4; M5 ag: 0; CHRM4 antagonist: 0; CHRM4 agonist: 1

How did COc1ccccc1CCNC(=O)CCn1c(=O)oc2ccccc21 do in these assays?
M5 antag: -1; CHRM4 PAM: 3; M5 PAM: -3; M5 ag: 1; CHRM4 antagonist: -8; CHRM4 agonist: 0

How did COc1cc(OC)c(C(=O)OCC(=O)N(Cc2ccccc2)C(C)(C)C)cc1OC do in these assays?
M5 antag: 11; CHRM4 PAM: 5; M5 PAM: 2; M5 ag: 2; CHRM4 antagonist: -2; CHRM4 agonist: 2

How did CC(=O)c1ccc(C(=O)N2CCCC(N3CCN(c4ccc(F)cc4)CC3)C2)s1 (configuration not stated) do in these assays?
M5 antag: 5; CHRM4 PAM: 11; M5 PAM: -2; M5 ag: -4; CHRM4 antagonist: 2; CHRM4 agonist: 2

Results for CCOc1ccc(NC(=O)c2ccc(Cl)c(NC(=O)c3ccco3)c2)cc1 ?
M5 antag: 4; CHRM4 PAM: 1; M5 PAM: -2; M5 ag: 1; CHRM4 antagonist: -3; CHRM4 agonist: 1

What do the screens show for `CC(=O)c1c(C)[nH]c(C(=O)Nc2cccc(C(F)(F)F)c2)c1C`?
M5 antag: 29*; CHRM4 PAM: -14; M5 PAM: -13; M5 ag: 7; CHRM4 antagonist: 10; CHRM4 agonist: 20

Results for COCCNC(=O)CCn1nc(-c2ccc(C)cc2)ccc1=O ?
M5 antag: -4; CHRM4 PAM: 0; M5 PAM: 4; M5 ag: -5; CHRM4 antagonist: -8; CHRM4 agonist: 1

What do the screens show for `CSc1ccc(/C=N/NC(=O)CN2CCN(Cc3ccc(Cl)cc3)CC2)cc1`?
M5 antag: 1; CHRM4 PAM: -17; M5 PAM: -1; M5 ag: -2; CHRM4 antagonist: 35*; CHRM4 agonist: 2

What do the screens show for `CCN1CCN(C2=C(NS(=O)(=O)c3ccc(NC(C)=O)cc3)C(=O)c3ccccc3C2=O)CC1`?
M5 antag: -7; CHRM4 PAM: -4; M5 PAM: 1; M5 ag: 0; CHRM4 antagonist: 12; CHRM4 agonist: 0

Results for CN1CCCC(CC2Oc3ccccc3Sc3ccccc32)C1 (configuration not stated) ?
M5 antag: 54*; CHRM4 PAM: -41; M5 PAM: -18; M5 ag: -5; CHRM4 antagonist: 73*; CHRM4 agonist: 5

How did COc1ccc(Br)cc1/C=N/Nc1ccccn1 do in these assays?
M5 antag: -4; CHRM4 PAM: -2; M5 PAM: -7; M5 ag: -1; CHRM4 antagonist: -9; CHRM4 agonist: 0

Results for O=C(NC(NC(=S)Nc1cccc(C(=O)O)c1)C(Cl)(Cl)Cl)OCc1ccccc1 (configuration not stated) ?
M5 antag: -6; CHRM4 PAM: 11; M5 PAM: 6; M5 ag: 1; CHRM4 antagonist: -6; CHRM4 agonist: 1

Results for O=C(CSc1nc2ccccc2c(=O)n1-c1ccc(F)cc1)Nc1cc(S(=O)(=O)N2CCOCC2)ccc1Cl ?
M5 antag: 5; CHRM4 PAM: -38; M5 PAM: -9; M5 ag: 2; CHRM4 antagonist: 30*; CHRM4 agonist: 4
